The source made the active and inactive calls. No cut-off for these calls is given here.
Experiments:
LNCaP [1] = test: Cytotoxicity against human LNCAP cells at 100 uM after 48 hrs by MTT assay; format: functional, cell-based
HGC = test: Cytotoxicity against human HGC cells at 100 uM after 48 hrs by MTT assay; format: functional, cell-based
MDA-MB-231 [2] = test: Cytotoxicity against human MDA-MB-231 cells at 100 uM after 48 hrs by MTT assay; format: functional, cell-based
A549 [3] = test: Cytotoxicity against human A549 cells at 100 uM after 48 hrs by MTT assay; format: functional, cell-based
DU-145 [4] = test: Cytotoxicity against human DU145 cells at 100 uM after 48 hrs by MTT assay; format: functional, cell-based
[5] = Cytotoxicity against human RWPE1 cells at 100 uM after 48 hrs by MTT assay; format: cell-based; details: rwpe-1, 48 h
A549 [6] = test: Cytotoxicity against human A549 cells after 48 hrs by MTT assay; format: functional, cell-based; details: A549, 48 h
DU-145 [7] = test: Cytotoxicity against human DU145 cells after 48 hrs by MTT assay; format: functional, cell-based; details: DU-145, 48 h
[8] = Cytotoxicity against human RWPE1 cells after 48 hrs by MTT assay; format: cell-based; details: RWPE-1, 48 h
LNCaP [9] = test: Cytotoxicity against human LNCAP cells after 48 hrs by MTT assay; format: functional, cell-based
[10] = Cytotoxicity against human HGC cells after 48 hrs by MTT assay; format: functional, cell-based
MDA-MB-231 [11] = test: Cytotoxicity against human MDA-MB-231 cells after 48 hrs by MTT assay; format: functional, cell-based; details: MDA-MB-231, 48 h
[12] = Therapeutic index, ratio of IC50 for human RWPE1 cells to IC50 for human DU145 cells; format: cell-based; details: RWPE1 cells versus DU145 cells, read-out: Ratio IC50
How it was run: (§1)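 Selectivity expressed as the fold by which the IC50 in normal prostate epithelial RWPE-1 cells exceeds the IC50 in the prostate cancer line (DU-145 or LNCaP).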

[13] = Therapeutic index, ratio of IC50 for human RWPE1 cells to IC50 for human LNCAP cells; format: cell-based; details: RWPE1 cells versus LNCAP cells, read-out: Ratio IC50; how it was run: as §1
[14] = target: DNA topoisomerase 2-alpha (Homo sapiens) (UniProt P11388); test: Inhibition of topoisomerase-2 (unknown origin) using kDNA assessed as increase of catenated kDNA level at 100 uM after 10 mins using ethidium bromide staining by agarose gel electrophoresis
Chain of DNA topoisomerase 2-alpha (Homo sapiens) (P11388 whole entry): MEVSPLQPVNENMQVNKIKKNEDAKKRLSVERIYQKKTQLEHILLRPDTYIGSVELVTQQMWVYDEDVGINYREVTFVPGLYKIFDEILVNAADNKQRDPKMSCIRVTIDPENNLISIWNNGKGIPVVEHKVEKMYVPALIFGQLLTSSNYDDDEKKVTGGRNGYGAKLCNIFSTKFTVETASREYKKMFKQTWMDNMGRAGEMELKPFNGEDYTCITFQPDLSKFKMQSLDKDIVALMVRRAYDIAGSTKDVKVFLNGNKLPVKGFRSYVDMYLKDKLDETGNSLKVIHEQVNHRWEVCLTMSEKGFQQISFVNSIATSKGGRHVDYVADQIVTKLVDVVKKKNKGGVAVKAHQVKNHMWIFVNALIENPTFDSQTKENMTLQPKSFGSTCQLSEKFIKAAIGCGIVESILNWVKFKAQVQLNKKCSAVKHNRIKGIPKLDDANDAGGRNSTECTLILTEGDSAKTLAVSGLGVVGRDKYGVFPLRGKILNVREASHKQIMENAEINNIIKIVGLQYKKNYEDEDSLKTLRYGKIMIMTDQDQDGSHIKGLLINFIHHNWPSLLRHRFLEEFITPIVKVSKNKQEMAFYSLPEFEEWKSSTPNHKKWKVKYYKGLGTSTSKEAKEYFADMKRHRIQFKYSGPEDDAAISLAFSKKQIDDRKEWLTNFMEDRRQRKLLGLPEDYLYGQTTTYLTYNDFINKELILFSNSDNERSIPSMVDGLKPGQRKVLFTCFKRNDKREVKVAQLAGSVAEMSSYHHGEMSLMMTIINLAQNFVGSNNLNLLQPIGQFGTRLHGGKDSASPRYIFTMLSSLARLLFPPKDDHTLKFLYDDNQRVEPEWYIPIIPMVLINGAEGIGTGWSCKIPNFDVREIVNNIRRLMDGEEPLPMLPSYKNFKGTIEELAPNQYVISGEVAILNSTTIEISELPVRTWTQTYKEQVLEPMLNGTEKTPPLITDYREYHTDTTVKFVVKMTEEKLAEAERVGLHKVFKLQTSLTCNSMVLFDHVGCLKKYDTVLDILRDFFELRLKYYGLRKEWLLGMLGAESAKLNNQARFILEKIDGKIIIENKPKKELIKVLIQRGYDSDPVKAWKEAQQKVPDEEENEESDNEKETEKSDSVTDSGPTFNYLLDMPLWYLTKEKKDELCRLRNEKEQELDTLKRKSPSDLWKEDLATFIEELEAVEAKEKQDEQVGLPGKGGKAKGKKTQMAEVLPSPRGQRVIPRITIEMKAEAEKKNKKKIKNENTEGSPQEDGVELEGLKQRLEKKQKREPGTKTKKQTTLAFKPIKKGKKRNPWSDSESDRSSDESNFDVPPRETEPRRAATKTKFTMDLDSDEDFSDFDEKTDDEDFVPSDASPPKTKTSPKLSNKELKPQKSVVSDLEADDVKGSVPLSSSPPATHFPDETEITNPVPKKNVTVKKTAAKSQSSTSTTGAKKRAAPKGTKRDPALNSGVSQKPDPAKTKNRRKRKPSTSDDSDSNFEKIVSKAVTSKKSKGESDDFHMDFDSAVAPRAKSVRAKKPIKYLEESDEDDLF
How it was run: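 Drug-screening kit decatenation assay: catenated DNA incubated with topoisomerase II (5 units) and test agent, with etoposide as reference. Products were resolved by gel and visualised. Inhibition was judged by catenated DNA remaining in the wells, compared with nicked circular, relaxed circular or linear DNA forms.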

Compound	Activity (LNCaP [1])	Activity (HGC)	Activity (MDA-MB-231 [2])	Activity (A549 [3])	Activity (DU-145 [4])	Activity [5]	IC50 (A549 [6]) [µM]	IC50 (DU-145 [7]) [µM]	IC50 [8] [µM]	IC50 (LNCaP [9]) [µM]	IC50 [10] [µM]	IC50 (MDA-MB-231 [11]) [µM]	selectivity ratio [12]	selectivity ratio [13]	inhibition [14]
COc1cc([C@@H]2c3cc4c(cc3[C@@H](NC(=S)Nc3cccc(F)c3)[C@H]3COC(=O)[C@H]23)OCO4)cc(OC)c1OC	inactive	inactive	inactive	inactive	inactive	Non-toxic	–	–	–	–	–	–	–	–	–
COc1cc([C@@H]2c3cc4c(cc3[C@@H](NC(=S)Nc3ccccc3C(F)(F)F)[C@H]3COC(=O)[C@H]23)OCO4)cc(OC)c1OC	–	–	–	–	–	–	> 100	2.34	44.5	12.9	86	85.7	19	3.4	–
COc1ccc(NC(=S)N[C@@H]2c3cc4c(cc3[C@@H](c3cc(OC)c(OC)c(OC)c3)[C@H]3C(=O)OC[C@@H]32)OCO4)c(OC)c1	inactive	inactive	inactive	inactive	inactive	Non-toxic	–	–	–	–	–	–	–	–	–
COc1cc([C@@H]2c3cc4c(cc3[C@@H](NC(=S)Nc3cccc(C(F)(F)F)c3)[C@H]3COC(=O)[C@H]23)OCO4)cc(OC)c1OC	–	–	–	inactive	–	–	–	21	> 100	22.2	12.9	17.9	–	–	–
COc1cc(NC(=S)N[C@@H]2c3cc4c(cc3[C@@H](c3cc(OC)c(OC)c(OC)c3)[C@H]3C(=O)OC[C@@H]32)OCO4)cc(OC)c1	inactive	inactive	inactive	inactive	inactive	Non-toxic	–	–	–	–	–	–	–	–	–
COc1cc([C@@H]2c3cc4c(cc3[C@@H](NC(=S)Nc3ccc(C(F)(F)F)cc3)[C@H]3COC(=O)[C@H]23)OCO4)cc(OC)c1OC	–	–	–	–	–	–	14.8	1.96	16.9	3.56	56.8	7.58	8.6	4.7	Active
COc1ccc(NC(=S)N[C@@H]2c3cc4c(cc3[C@@H](c3cc(OC)c(OC)c(OC)c3)[C@H]3C(=O)OC[C@@H]32)OCO4)c([N+](=O)[O-])c1	–	–	–	–	–	–	35.1	12.2	78.4	25.6	33.4	39.8	6.4	3.1	–
COc1cc([C@@H]2c3cc4c(cc3[C@@H](NC(=S)Nc3ccc(C#N)cc3)[C@H]3COC(=O)[C@H]23)OCO4)cc(OC)c1OC	inactive	inactive	inactive	inactive	inactive	–	–	–	–	–	–	–	–	–	–
COc1cc([C@@H]2c3cc4c(cc3[C@@H](NC(=S)Nc3ccccc3F)[C@H]3COC(=O)[C@H]23)OCO4)cc(OC)c1OC	–	–	–	inactive	–	–	–	63.3	> 100	> 100	22.4	> 100	–	–	–
COc1cc([C@@H]2c3cc4c(cc3[C@@H](NC(=S)Nc3ccc(Cl)c(Cl)c3)[C@H]3COC(=O)[C@H]23)OCO4)cc(OC)c1OC	–	–	–	inactive	–	–	–	14.1	> 100	20	86.1	11.9	–	–	–
COc1cc([C@@H]2c3cc4c(cc3[C@@H](NC(=S)Nc3ccc(F)cc3)[C@H]3COC(=O)[C@H]23)OCO4)cc(OC)c1OC	inactive	inactive	inactive	inactive	inactive	Non-toxic	–	–	–	–	–	–	–	–	–
COc1ccc(OC)c(NC(=S)N[C@@H]2c3cc4c(cc3[C@@H](c3cc(OC)c(OC)c(OC)c3)[C@H]3C(=O)OC[C@@H]32)OCO4)c1	inactive	inactive	inactive	inactive	inactive	Non-toxic	–	–	–	–	–	–	–	–	–
COc1ccc(NC(=S)N[C@@H]2c3cc4c(cc3[C@@H](c3cc(OC)c(OC)c(OC)c3)[C@H]3C(=O)OC[C@@H]32)OCO4)cc1OC	–	–	–	–	–	–	65.5	58.8	> 100	> 100	23.7	> 100	–	–	–
COc1cc([C@@H]2c3cc4c(cc3[C@@H](NC(=S)Nc3ccc(OCc5ccccc5)cc3)[C@H]3COC(=O)[C@H]23)OCO4)cc(OC)c1OC	inactive	inactive	inactive	inactive	inactive	Non-toxic	–	–	–	–	–	–	–	–	–
COc1cc(NC(=S)N[C@@H]2c3cc4c(cc3[C@@H](c3cc(OC)c(OC)c(OC)c3)[C@H]3C(=O)OC[C@@H]32)OCO4)ccc1[N+](=O)[O-]	inactive	inactive	inactive	inactive	inactive	Non-toxic	–	–	–	–	–	–	–	–	–
COc1cc([C@@H]2c3cc4c(cc3[C@H](O)[C@H]3COC(=O)[C@H]23)OCO4)cc(OC)c1OC [PODOFILOX]	–	–	–	–	–	–	129	–	–	–	–	–	–	–	–
COc1cc([C@@H]2c3cc4c(cc3[C@@H](NC(=S)Nc3c(C)cc(C)cc3C)[C@H]3COC(=O)[C@H]23)OCO4)cc(OC)c1OC	–	–	–	inactive	–	–	–	10.6	71.7	39.8	60.3	19.4	6.8	1.8	–
COc1cc([C@@H]2c3cc4c(cc3[C@@H](NC(=S)Nc3ccc([N+](=O)[O-])cc3)[C@H]3COC(=O)[C@H]23)OCO4)cc(OC)c1OC	–	–	–	–	–	–	44	7.89	56.7	53.1	69.6	31.8	7.2	–	–
CCOC(=O)c1ccc(NC(=S)N[C@@H]2c3cc4c(cc3[C@@H](c3cc(OC)c(OC)c(OC)c3)[C@H]3C(=O)OC[C@@H]32)OCO4)cc1	–	–	–	–	–	–	> 100	2.37	64	5.49	45.4	> 100	27	11.6	–
COc1cc([C@@H]2c3cc4c(cc3[C@@H](NC(=S)Nc3ccc(C(C)C)cc3)[C@H]3COC(=O)[C@H]23)OCO4)cc(OC)c1OC	–	–	–	–	–	–	62	59.9	> 100	84.8	> 100	> 100	–	–	–
COc1cc([N+](=O)[O-])ccc1NC(=S)N[C@@H]1c2cc3c(cc2[C@@H](c2cc(OC)c(OC)c(OC)c2)[C@H]2C(=O)OC[C@@H]21)OCO3	inactive	inactive	inactive	inactive	inactive	Non-toxic	–	–	–	–	–	–	–	–	–
COc1cc([C@@H]2c3cc4c(cc3[C@@H](O[C@@H]3O[C@@H]5CO[C@@H](C)O[C@H]5[C@H](O)[C@H]3O)[C@H]3COC(=O)[C@H]23)OCO4)cc(OC)c1O [ETOPOSIDE]	–	–	–	–	–	–	38.5	5.21	27.6	50.3	10.9	49.4	5.3	–	Active

From ChEMBL document CHEMBL3616464, “One-pot synthesis of podophyllotoxin-thiourea congeners by employing NH₂SO₃H/NaI: Anticancer activity, DNA topoisomerase-II inhibition, and apoptosis inducing agents” (Bioorg Med Chem Lett, 2015)
